Source: ChEMBL document CHEMBL1155415, “Synthesis, characterization, and in vitro antimicrobial activities of 5-alkenyl/hydroxyalkenyl-2-phenylamine-1,3,4-oxadiazoles and thiadiazoles” (2010)
In brackets after ≈: the same amount, converted by molar mass.

How the values were obtained:
Assay type in all cases: functional
[1] = tested on: Trichophyton mentagrophytes; assay: Antifungal activity against Trichophyton mentagrophytes after 48 hrs by two fold dilution technique
How it was run: (§1)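 Broth MIC. Broth with log two-fold serial dilutions of compound was inoculated with about 1.6 × 10⁴–6 × 10⁴ c.f.u./ml of fungus and incubated 48 h at 35 °C. MIC is the lowest concentration arresting fungal growth.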

Escherichia coli [2] = assay: Antibacterial activity against Escherichia coli ATCC 25922 after 24 hrs by disc diffusion method
How it was run: (§2)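 Agar disc diffusion. A standard inoculum of […] c.f.u./ml (0.5 McFarland) was spread evenly on agar. 6 mm Whatman no. 1 paper discs, dry-heat sterilized (140 °C, 1 h), were soaked in test compound and placed on nutrient agar. Plates were inverted and incubated 24 h at 37 °C. Read-out: diameter of the inhibition zone.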

Staphylococcus aureus [3] = assay: Antibacterial activity against Staphylococcus aureus ATCC 25923 after 24 hrs by two fold dilution technique; conditions: ATCC 25923, 24 h
How it was run: (§3)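 Broth dilution MIC. Nutrient broth held log two-fold serial dilutions of compound and was inoculated with about 5 × 10⁵ c.f.u./ml of actively dividing bacteria. Incubation was 24 h at 37 °C, with growth checked visually and spectrophotometrically. MIC is the lowest concentration arresting growth.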

Streptococcus pyogenes [4] = assay: Antibacterial activity against Streptococcus pyogenes after 24 hrs by two fold dilution technique; how it was run: as §3
Klebsiella pneumoniae [5] = assay: Antibacterial activity against Klebsiella pneumoniae after 24 hrs by disc diffusion method; how it was run: as §2
Staphylococcus aureus [6] = assay: Antibacterial activity against Staphylococcus aureus ATCC 25923 after 24 hrs by disc diffusion method; how it was run: as §2
Talaromyces marneffei [7] = assay: Antifungal activity against Penicillium marneffei after 48 hrs by two fold dilution technique; how it was run: as §1
Aspergillus fumigatus [8] = assay: Antifungal activity against Aspergillus fumigatus after 48 hrs by two fold dilution technique; how it was run: as §1
Escherichia coli [9] = assay: Antibacterial activity against Escherichia coli ATCC 25922 after 24 hrs by two fold dilution technique; conditions: ATCC 25922, 24 h; how it was run: as §3
Candida albicans [10] = assay: Ratio of MFC to MIC for Candida albicans
How it was run: (§4)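 MFC: 0.1 ml from each MIC tube was spread on agar and colonies were counted after 48 h at 35 °C. MFC is the lowest concentration killing 99.9% of the inoculum. The MFC/MIC ratio was then calculated to classify activity as fungistatic or fungicidal.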

Pseudomonas aeruginosa [11] = assay: Antibacterial activity against Pseudomonas aeruginosa ATCC 27853 after 24 hrs by disc diffusion method; how it was run: as §2
Talaromyces marneffei [12] = assay: Ratio of MFC to MIC for Penicillium marneffei; how it was run: as §4
Talaromyces marneffei [13] = assay: Antifungal activity against Penicillium marneffei after 48 hrs by disk diffusion method
How it was run: (§5)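 Agar well diffusion with compounds in DMSO. The dish was lawned with a saline spore suspension, excess decanted, and dried 1 h at 37 °C. Wells were punched. Read-out: inhibition zone in mm. Griseofulvin served as standard and DMSO as negative control.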

Klebsiella pneumoniae [14] = assay: Antibacterial activity against Klebsiella pneumoniae after 18 to 24 hrs
[15] = tested on: Trichophyton mentagrophytes; assay: Antifungal activity against Trichophyton mentagrophytes after 48 hrs by disk diffusion method; how it was run: as §5
Staphylococcus aureus [16] = assay: Antibacterial activity against Staphylococcus aureus ATCC 25923 after 18 to 24 hrs
Escherichia coli [17] = assay: Antibacterial activity against Escherichia coli ATCC 25922 after 18 to 24 hrs
Candida albicans [18] = assay: Antifungal activity against Candida albicans after 48 hrs by two fold dilution technique; how it was run: as §1
Pseudomonas aeruginosa [19] = assay: Antibacterial activity against Pseudomonas aeruginosa ATCC 27853 after 24 hrs by two fold dilution technique; conditions: ATCC 27853, 24 h; how it was run: as §3
Streptococcus pyogenes [20] = assay: Antibacterial activity against Streptococcus pyogenes after 24 hrs by disc diffusion method; how it was run: as §2
Aspergillus fumigatus [21] = assay: Ratio of MFC to MIC for Aspergillus fumigatus; how it was run: as §4
Streptococcus pyogenes [22] = assay: Antibacterial activity against Streptococcus pyogenes after 18 to 24 hrs
Klebsiella pneumoniae [23] = assay: Antibacterial activity against Klebsiella pneumoniae after 24 hrs by two fold dilution technique; how it was run: as §3
Pseudomonas aeruginosa [24] = assay: Antibacterial activity against Pseudomonas aeruginosa ATCC 27853 after 18 to 24 hrs
Aspergillus fumigatus [25] = assay: Antifungal activity against Aspergillus fumigatus after 48 hrs by disk diffusion method; how it was run: as §5
Candida albicans [26] = assay: Antifungal activity against Candida albicans after 48 hrs by disk diffusion method; how it was run: as §5
[27] = tested on: Trichophyton mentagrophytes; assay: Ratio of MFC to MIC for Trichophyton mentagrophytes; how it was run: as §4

| Compound | MFC [1] | MIC [1] | diameter of the inhibition zone (DIZ) (Escherichia coli [2]) | MIC (Staphylococcus aureus [3]) | MIC (Streptococcus pyogenes [4]) | diameter of the inhibition zone (DIZ) (Klebsiella pneumoniae [5]) | diameter of the inhibition zone (DIZ) (Staphylococcus aureus [6]) | MFC (Talaromyces marneffei [7]) | MIC (Talaromyces marneffei [7]) | MFC (Aspergillus fumigatus [8]) | MIC (Aspergillus fumigatus [8]) | Ratio (Candida albicans [10]) | Ratio (Talaromyces marneffei [12]) | diameter of the inhibition zone (DIZ) (Talaromyces marneffei [13]) | diameter of the inhibition zone (DIZ) [15] | MFC (Candida albicans [18]) | MIC (Candida albicans [18]) | Ratio (Aspergillus fumigatus [21]) | diameter of the inhibition zone (DIZ) (Aspergillus fumigatus [25]) | diameter of the inhibition zone (DIZ) (Candida albicans [26]) | further results |
| --- | --- | --- | --- | --- | --- | --- | --- | --- | --- | --- | --- | --- | --- | --- | --- | --- | --- | --- | --- | --- | --- |
| CCCCCCC(O)C/C=C\CCCCCCCc1nnc(Nc2ccccc2)s1 (stereo not drawn) | 25 µg/mL (≈ 58.2 µM) | 12.5 µg/mL (≈ 29.1 µM) | 25.5 mm | 6.25 µg/mL (≈ 14.5 µM) | 6.25 µg/mL (≈ 14.5 µM) | 22.7 mm | 21.6 mm | 50 µg/mL (≈ 116 µM) | 25 µg/mL (≈ 58.2 µM) | 50 µg/mL (≈ 116 µM) | 12.5 µg/mL (≈ 29.1 µM) | 2 | 2 | 15.1 mm | 18.9 mm | 25 µg/mL (≈ 58.2 µM) | 12.5 µg/mL (≈ 29.1 µM) | 4 | 22.4 mm | 25.1 mm | MIC (Escherichia coli [9]): 6.5 µg/mL (≈ 15.1 µM); diameter of the inhibition zone (DIZ) (Pseudomonas aeruginosa [11]): 29.2 mm; MBC (Klebsiella pneumoniae [14]): 6.25 µg/mL (≈ 14.5 µM); MBC (Staphylococcus aureus [16]): 12.5 µg/mL (≈ 29.1 µM); MBC (Escherichia coli [17]): 12.5 µg/mL (≈ 29.1 µM); MIC (Pseudomonas aeruginosa [19]): 6.25 µg/mL (≈ 14.5 µM); diameter of the inhibition zone (DIZ) (Streptococcus pyogenes [20]): 22.9 mm; MBC (Streptococcus pyogenes [22]): 12.5 µg/mL (≈ 29.1 µM); MIC (Klebsiella pneumoniae [23]): 6.25 µg/mL (≈ 14.5 µM); MBC (Pseudomonas aeruginosa [24]): 12.5 µg/mL (≈ 29.1 µM) |
| CCCCCCCC/C=C\CCCCCCCc1nnc(Nc2ccccc2)o1 | 25 µg/mL (≈ 62.9 µM) | 12.5 µg/mL (≈ 31.4 µM) | 17.5 mm | 12.5 µg/mL (≈ 31.4 µM) | 25 µg/mL (≈ 62.9 µM) | 14.9 mm | 15.3 mm | 25 µg/mL (≈ 62.9 µM) | 6.25 µg/mL (≈ 15.7 µM) | 12.5 µg/mL (≈ 31.4 µM) | 6.25 µg/mL (≈ 15.7 µM) | 4 | 4 | 15.9 mm | 20.2 mm | 25 µg/mL (≈ 62.9 µM) | 6.25 µg/mL (≈ 15.7 µM) | 2 | 23.1 mm | 26.1 mm | Ratio [27]: 2; MIC (Escherichia coli [9]): 12.5 µg/mL (≈ 31.4 µM); diameter of the inhibition zone (DIZ) (Pseudomonas aeruginosa [11]): 19.3 mm; MBC (Klebsiella pneumoniae [14]): 50 µg/mL (≈ 126 µM); MBC (Staphylococcus aureus [16]): 50 µg/mL (≈ 126 µM); MBC (Escherichia coli [17]): 50 µg/mL (≈ 126 µM); MIC (Pseudomonas aeruginosa [19]): 12.5 µg/mL (≈ 31.4 µM); diameter of the inhibition zone (DIZ) (Streptococcus pyogenes [20]): 15.6 mm; MBC (Streptococcus pyogenes [22]): 25 µg/mL (≈ 62.9 µM); MIC (Klebsiella pneumoniae [23]): 12.5 µg/mL (≈ 31.4 µM); MBC (Pseudomonas aeruginosa [24]): 50 µg/mL (≈ 126 µM) |
| C=CCCCCCCCCc1nnc(Nc2ccccc2)o1 | 50 µg/mL (≈ 167 µM) | 12.5 µg/mL (≈ 41.7 µM) | 19.8 mm | 6.25 µg/mL (≈ 20.9 µM) | 12.5 µg/mL (≈ 41.7 µM) | 16.8 mm | 17.7 mm | 25 µg/mL (≈ 83.5 µM) | 12.5 µg/mL (≈ 41.7 µM) | 100 µg/mL (≈ 334 µM) | 25 µg/mL (≈ 83.5 µM) | 2 | 2 | 15.2 mm | 16.9 mm | 50 µg/mL (≈ 167 µM) | 25 µg/mL (≈ 83.5 µM) | 4 | 20.8 mm | 24.2 mm | Ratio [27]: 4; MIC (Escherichia coli [9]): 12.5 µg/mL (≈ 41.7 µM); diameter of the inhibition zone (DIZ) (Pseudomonas aeruginosa [11]): 17.3 mm; MBC (Klebsiella pneumoniae [14]): 25 µg/mL (≈ 83.5 µM); MBC (Staphylococcus aureus [16]): 25 µg/mL (≈ 83.5 µM); MBC (Escherichia coli [17]): 50 µg/mL (≈ 167 µM); MIC (Pseudomonas aeruginosa [19]): 12.5 µg/mL (≈ 41.7 µM); diameter of the inhibition zone (DIZ) (Streptococcus pyogenes [20]): 18 mm; MBC (Streptococcus pyogenes [22]): 50 µg/mL (≈ 167 µM); MIC (Klebsiella pneumoniae [23]): 12.5 µg/mL (≈ 41.7 µM); MBC (Pseudomonas aeruginosa [24]): 50 µg/mL (≈ 167 µM) |
| COC1=CC(=O)C[C@@H](C)[C@]12Oc1c(Cl)c(OC)cc(OC)c1C2=O [GRISEOFULVIN] | 12.5 µg/mL (≈ 35.4 µM) | 6.25 µg/mL (≈ 17.7 µM) |  |  |  |  |  | 12.5 µg/mL (≈ 35.4 µM) | 6.25 µg/mL (≈ 17.7 µM) | 12.5 µg/mL (≈ 35.4 µM) | 6.25 µg/mL (≈ 17.7 µM) | 2 | 2 | 20 mm | 24 mm | 12.5 µg/mL (≈ 35.4 µM) | 6.25 µg/mL (≈ 17.7 µM) | 2 | 27 mm | 30 mm | Ratio [27]: 2 |
